Measured values: ChEMBL document CHEMBL1143135, “A structure-activity relationship study and combinatorial synthetic approach of C-terminal modified bifunctional peptides that are delta/mu opioid receptor agonists and neurokinin 1 receptor antagonists” (J Med Chem, 2008)

How the values were obtained:
[1] = target: Substance-P receptor (Cavia porcellus) (UniProt P30547); test: Antagonist activity at NK1 receptor in Hartley guinea pig isolated ileum assessed as inhibition of substance P-induced muscle contraction; assay type: functional, tissue-based
How it was run: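 Guinea pig ileum LMMP preparation in 1 µM naloxone. Full substance P concentration–response curves run with and without test compound; maximal substance P peak taken as 100%. Ke is the antagonist concentration that halves substance P activity, from at least four tissues.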

[2] = target: Substance-P receptor (Rattus norvegicus) (UniProt P14600); test: Displacement of [3H]substance P from rat NK1 receptor expressed in CHO cells; assay type: cell-based
Substance-P receptor = Substance-P receptor (Homo sapiens, UniProt P25103); test: Displacement of [3H]substance P from human NK1 receptor expressed in CHO cells; assay type: cell-based
[3] = Lipophilicity, log D at pH 7.4; assay type: physicochemical; settings: buffer
How it was run: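 2 mg peptide in 500 µL 0.05 M HEPES/0.1 M NaCl, pH 7.4, shaken with 500 µL 1-octanol for 12 h at rt. Phases separated by centrifugation and each phase analysed by HPLC at 230 nm.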

[4] = target: Substance-P receptor (Rattus norvegicus) (UniProt P14600); test: Displacement of [3H]substance P from rat NK1 receptor expressed in CHO cells at 1 uM; assay type: cell-based

Chain of Substance-P receptor (P25103 whole entry): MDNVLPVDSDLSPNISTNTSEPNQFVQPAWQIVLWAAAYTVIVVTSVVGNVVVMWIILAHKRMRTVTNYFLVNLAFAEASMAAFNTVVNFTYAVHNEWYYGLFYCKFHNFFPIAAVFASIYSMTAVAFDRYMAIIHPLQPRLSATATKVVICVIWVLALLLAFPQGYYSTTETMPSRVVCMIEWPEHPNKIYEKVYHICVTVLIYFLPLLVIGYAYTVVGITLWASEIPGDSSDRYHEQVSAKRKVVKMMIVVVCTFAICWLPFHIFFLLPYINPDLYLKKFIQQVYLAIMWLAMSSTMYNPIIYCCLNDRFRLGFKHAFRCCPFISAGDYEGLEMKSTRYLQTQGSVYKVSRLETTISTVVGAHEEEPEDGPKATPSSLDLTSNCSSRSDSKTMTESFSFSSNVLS
Chain of Substance-P receptor (Rattus norvegicus) (P14600 whole entry): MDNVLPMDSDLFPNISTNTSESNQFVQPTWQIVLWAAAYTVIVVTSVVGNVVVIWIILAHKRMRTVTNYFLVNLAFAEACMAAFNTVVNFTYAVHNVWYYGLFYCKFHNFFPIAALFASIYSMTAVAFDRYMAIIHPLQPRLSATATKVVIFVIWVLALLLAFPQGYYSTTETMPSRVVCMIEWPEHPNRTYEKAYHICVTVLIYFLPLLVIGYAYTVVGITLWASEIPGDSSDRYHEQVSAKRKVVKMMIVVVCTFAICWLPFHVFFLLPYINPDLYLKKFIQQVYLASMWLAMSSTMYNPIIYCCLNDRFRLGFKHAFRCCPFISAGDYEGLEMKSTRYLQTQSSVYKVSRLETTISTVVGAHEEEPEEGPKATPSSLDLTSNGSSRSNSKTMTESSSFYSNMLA
Chain of Substance-P receptor (Cavia porcellus) (P30547 whole entry): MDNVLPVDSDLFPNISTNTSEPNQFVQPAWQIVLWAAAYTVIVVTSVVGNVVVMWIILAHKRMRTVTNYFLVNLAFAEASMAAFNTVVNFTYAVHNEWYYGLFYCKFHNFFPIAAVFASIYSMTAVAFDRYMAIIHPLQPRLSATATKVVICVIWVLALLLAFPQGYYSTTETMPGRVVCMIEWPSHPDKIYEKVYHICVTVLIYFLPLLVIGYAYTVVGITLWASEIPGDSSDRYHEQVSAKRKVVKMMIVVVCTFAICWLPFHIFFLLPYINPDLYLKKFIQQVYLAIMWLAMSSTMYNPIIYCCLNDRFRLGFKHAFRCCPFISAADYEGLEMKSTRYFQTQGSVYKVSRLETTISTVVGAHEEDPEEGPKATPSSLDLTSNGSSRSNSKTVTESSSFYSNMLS

Compound	Ke [1] [nM]	logIC50 [2]	Ki (Substance-P receptor) [nM]	logIC50 (Substance-P receptor)	logD [3]	inhibition [4] [%]
CC(C)C[C@H](NC(=O)[C@@H]1CCCN1C(=O)[C@H](Cc1ccccc1)NC(=O)CNC(=O)[C@@H](C)NC(=O)[C@@H](N)Cc1ccc(O)cc1)C(=O)N[C@@H](Cc1c[nH]c2ccccc12)C(=O)OCc1cc(C(F)(F)F)cc(C(F)(F)F)c1	3.6	-8.3	0.046	-10		
CC(C)C[C@H](NC(=O)[C@@H]1CCCN1C(=O)[C@H](Cc1ccccc1)NC(=O)CNC(=O)[C@@H](C)NC(=O)[C@@H](N)Cc1ccc(O)cc1)C(=O)N[C@@H](Cc1c[nH]c2ccccc12)C(=O)NCc1cc(C(F)(F)F)cc(C(F)(F)F)c1		-7		-8.9		
CC(C)C[C@H](NC(=O)[C@@H]1CCCN1C(=O)[C@H](Cc1ccccc1)NC(=O)CNC(=O)[C@@H](C)NC(=O)[C@@H](N)Cc1ccc(O)cc1)C(=O)N[C@@H](Cc1c[nH]c2ccccc12)C(=O)OCc1ccccc1		-6.1		-6.7	3.8	
CC(C)C[C@H](NC(=O)[C@@H]1CCCN1C(=O)[C@H](Cc1ccccc1)NC(=O)CNC(=O)[C@@H](C)NC(=O)[C@@H](N)Cc1ccc(O)cc1)C(=O)N[C@@H](Cc1c[nH]c2ccccc12)C(=O)N(C)Cc1ccccc1				-8.5	3.5	33
CC(C)C[C@H](NC(=O)[C@@H]1CCCN1C(=O)[C@H](Cc1ccccc1)NC(=O)CNC(=O)[C@@H](C)NC(=O)[C@@H](N)Cc1ccc(O)cc1)C(=O)N[C@@H](Cc1c[nH]c2ccccc12)C(=O)N(C)Cc1cc(C(F)(F)F)cc(C(F)(F)F)c1		-7.7		-8.5		
CC(C)C[C@H](NC(=O)[C@@H]1CCCN1C(=O)[C@H](Cc1ccccc1)NC(=O)CNC(=O)[C@@H](C)NC(=O)[C@@H](N)Cc1ccc(O)cc1)C(=O)N[C@@H](Cc1c[nH]c2ccccc12)C(=O)NCc1ccccc1	26			-7.5	3.3	30
